# Screening data as filed in PubChem BioAssay.
# Only some compounds are listed: those with a hit (about 2% of all), similar ones and a draw of the others.
# HIF act = HIF pathway transcriptional activators, primary screen, cell-based, U2OS HRE-luciferase, luminescence | U2OS HRE-luciferase reporter; normalized: DMSO 0%, desferrioxamine 100% | activation, % at 7.5 µM (by protocol) | actives 0.32% (n = 300,000);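 active = mean activation of at least 10% of the iron chelator positive control signal, with at least half of replicates also reaching 10%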
# ARNT-TACC3 inh = disruptors of ARNT/TACC3 protein interaction, primary screen, biochemical, AlphaScreen, single concentration; Transforming acidic coiled-coil-containing protein 3 (Homo sapiens), Q9Y6A5; AlphaScreen His-ARNT PAS-B/GST-TACC3 binding, luminescence; TACC3 fragment carries E629A point mutation; inhibition, % at 9.99 µM; actives 0.66% (n = 390,000);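 active = mean inhibition of replicates at least 50% and at least half of replicates each reaching 50%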;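 note: 0% = complete ARNT plus TACC3 wells and 100% = ARNT alone without TACC3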
# T cruzi repl = inhibitors of intracellular T. cruzi growth, primary screen, luminescence, NIH3T3 host cells; T. cruzi beta-gal in NIH3T3, 90 h; actives 1.4% (n = 300,000); inhibition, % (test concentration not listed); AID 1885, 2009;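 active = mean inhibition across valid replicates above about 55%, limit read from the data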;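 note: signal also drops with host cell toxicity which is not excluded here; 0% = plate median of DMSO wells and 100% = zero luminescence signal; higher percent means less beta-gal luminescence so fewer parasites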
#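 Material: NIH/3T3 host cells with β-galactosidase reporter T. cruzi; Input: 5,000 host fibroblasts per well; Medium: DMEM, 2% fetal bovine serum; Compound: 50 nL DMSO compound solution per well; Schedule: 3 h host attachment, then at least 90 h co-culture; Detection: luminescent β-galactosidase signal after 60 min lysis.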
# AI-2 QS modul = Vibrio harveyi AI-2 quorum sensing modulators, primary screen, JMH597 strain, luminescence/OD600 ratio; Vibrio harveyi JMH597 AI-2 luminescence/OD600 ratio, 9 h; stronger effect = lower value; strain lacks LuxN and CqsS sensors; 0 = neutral-control median; activity change, % at 7.5 µM; actives 0.4% (n = 300,000); AID 2094, 2009; in the data active = activity change below about -75%, passing the limit was not always enough;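 note: luminescence divided by OD600 gain over 9 h not by final OD600 alone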
# An asterisk follows results filed as active; u = inconclusive; x = no result shown.
SMILES,HIF act,ARNT-TACC3 inh,T cruzi repl,AI-2 QS modul
Cc1nn(-c2ccccc2)c2nc(N)c(C#N)c(-c3ccc(O)c(O)c3)c12,0,6,42,9
O=C(O)CN(CC(=O)O)CC(=O)O,x,65*,x,x
Cc1noc(C)c1NC(=O)Nc1ccc2c(c1)C(=O)N([C@@H](C)CO)C[C@@H](C)[C@H](CN(C)C(=O)C1CCCCC1)OCCCC[C@@H](C)O2,x,-10,x,x
CC(C)(C)c1cc(C(=O)N2CCN(c3ncccn3)CC2)ccn1,882*,-4,-10,5
CCOC(=O)c1c(S(=O)(=O)N2CCC(C)CC2)c(C)n(C)c1C,44*,0,-2,-8
Cc1cc(C)cc(NC(=O)CSc2ccc(-c3ccccn3)nn2)c1,10*,11,34,14
COc1ccc(OCC(=O)NCCCn2ccnc2)cc1,0,22,9,15
N#Cc1c(NCCCO)nc(NCc2ccccc2)c2c1CCN(Cc1ccccc1)C2,0,-4,35,47
CC(C)(C)NCC1(CO)SC(N)=NC1=O (stereo not given),0,-1,57*,1
Cc1cccc(NC(=O)/C=C/c2ccc([N+](=O)[O-])s2)c1,4,1,59*,14
CCOCCCNCc1ccc(OCCC(C)C)c(OC)c1,-1,-10,63*,0
O=c1c2ccccc2nc(/C=C/c2ccc([N+](=O)[O-])o2)n1CCCO,5,6,62*,-84*
O=C(CCN1C(=O)/C(=C\c2cccc(Br)c2)SC1=S)NCCCN1CCOCC1,0,-6,18,16
c1ccc(Cn2c(-c3ccccc3)nc3nc4ccccc4nc32)cc1,0,x,28,23
COC(=O)C[C@@H]1CC[C@H]2[C@@H](COc3ccc(NC(=O)c4ccccc4OC)cc3C(=O)N2C)O1,x,4,x,x
O=C1CSC(=S)N1N=Cc1ccccc1O,x,65*,x,x
CCCCN(C)CC(O)Cn1cc(/C=C/C(=O)c2ccc(OCC)cc2)c2ccccc21 (stereo not given),0,x,59*,12
O=C(C1=C[C@@H](C2CCCCC2)C[C@@H](OCCCCO)O1)N1CCN(Cc2ccc3c(c2)OCO3)CC1,-2,0,34,4
CCn1c2c(c(=N)c3c1CCC3)CCCC2,0,x,-3,-9
COc1cccc(NC(=O)Nc2ccc(C)c(Cl)c2)c1,2,-1,61*,10
CCOc1ccc(-n2c(-c3ccc(Br)cc3)c[n+]3c2CCCCC3)cc1,0,-12,83*,29
O=C(CN1C(=O)COc2ccccc21)N(Cc1cccnc1)Cc1ccccc1F,0,-7,76*,40
Cn1nccc1C(=O)N/N=C/c1c(O)ccc2ccccc12,101*,24,-3,4
CCN(CC)c1ccc(/C=N/NC(=O)c2ccco2)c(O)c1,78*,74*,61*,-27
CCOC(=O)CCCNC(=O)CN1CCC(c2nc3ccccc3s2)CC1,0,-1,21,19
SMILES,HIF act,ARNT-TACC3 inh,T cruzi repl,AI-2 QS modul
Cc1nc2ccc(Oc3ccccc3)cc2s1,0,-3,-5,27
O=S(=O)(O)c1cc(O)c2ccc(Nc3ccccc3)cc2c1,x,12,x,x
CN=c1scc(-c2cccs2)n1/N=C/c1ccc(O)c(O)c1O,1,60*,-19,12
COc1cccc(-c2nc(N3CCCC3)c3ccccc3n2)c1O,1,-3,22,4
COc1ccccc1NC(=S)NNC(=O)c1nn(C)cc1Cl,0,57*,-6,6
O=C(COc1ccccc1F)Nc1cc(S(=O)(=O)N2CCOCC2)ccc1N1CCOCC1,-1,-2,11,7
CCC(=O)N(C)C[C@@H]1Oc2cc(C#Cc3ccccc3)ccc2S(=O)(=O)N([C@@H](C)CO)C[C@@H]1C,x,12,x,x
C[C@@H]1CCCCO[C@H](CN(C)CC2CCCCC2)[C@H](C)CN([C@@H](C)CO)C(=O)c2cc(NC(=O)CCC(F)(F)F)ccc2O1,x,3,x,x
COc1ccc(NC(=O)N(C)C[C@@H]2OCCCC[C@@H](C)Oc3ccc(NC(=O)Nc4ccc(F)cc4)cc3C(=O)N([C@H](C)CO)C[C@@H]2C)cc1,x,-4,x,x
Cc1ccc(Cn2c(=N)n(CC(O)COc3ccccc3)c3ccccc32)cc1 (stereo not given),0,3,59*,6
COc1cc(/C=C2/SC(=S)N(Cc3ccccc3)C2=O)ccc1OCC(=O)O,1,25,-2,18
O=C(NNC(=O)c1cnccn1)c1ccc(Cl)c(Cl)c1,0,28,-11,-288*
O=C(Cn1cncn1)c1ccc(Cl)cc1,0,-11,-16,12
COc1ccccc1CNC(=O)C[C@H]1C[C@H]2c3cc(NC(=O)C4CCC4)ccc3O[C@H]2[C@@H](CO)O1,x,-10,x,x
C[C@H]1CN([C@@H](C)CO)C(=O)c2cccc(NC(=O)Nc3ccc4c(c3)OCO4)c2O[C@H]1CN(C)C(=O)Nc1ccc2c(c1)OCO2,x,13,x,x
Cc1occc1C(=O)N/N=C/c1c(O)ccc2ccccc12,91*,x,25,-7
CC(c1nnnn1C(C)(C)C)N(Cc1cccnc1)Cc1ccccc1Cl (stereo not given),0,5,66*,19
Cc1ccc(CNC(=S)NC2CCCCC2)cc1,0,-1,-27,u
COc1ccccc1N1CCN(CCCNC(=O)Nc2ccccc2C)CC1,0,8,4,4
N#Cc1cc2ccccc2nc1SCC(=O)Nc1ccc(S(=O)(=O)N2CCCC2)cc1,0,-4,56*,18
CCCCSc1nsc(NC(C)=O)n1,3,x,47,31
C[C@@H]1CN([C@H](C)CO)C(=O)c2cccc(NS(=O)(=O)c3ccc(F)cc3)c2O[C@H]1CN(C)CC1CC1,x,-25,x,x
COc1cccc(NC2=C(NCCO)C(=O)c3ccccc3C2=O)c1,1,47*,-15,27
COc1ccc(NS(=O)(=O)c2cccc(NC(=O)COc3ccc(OC)cc3)c2)cc1,0,-7,-11,-83*
CCOC(=O)c1ccc(NC(=S)NCCCn2ccnc2)cc1,1,35*,-6,21
CC(C)CN(CCNC(=O)c1cn(C)c2ccc(S(=O)(=O)N3CCCC3)cc2c1=O)CC(C)C,184*,-1,0,20
